The text below walks through data of ChEMBL document CHEMBL3108700, “Designing anti-inflammatory drugs from parasitic worms: a synthetic small molecule analogue of the Acanthocheilonema viteae product ES-62 prevents development of collagen-induced arthritis” (J Med Chem, 2013).

The target of test [1] is T1, Toll-like receptor 9 (Mus musculus) (UniProt Q9EQU3).
T1 sequence (whole entry): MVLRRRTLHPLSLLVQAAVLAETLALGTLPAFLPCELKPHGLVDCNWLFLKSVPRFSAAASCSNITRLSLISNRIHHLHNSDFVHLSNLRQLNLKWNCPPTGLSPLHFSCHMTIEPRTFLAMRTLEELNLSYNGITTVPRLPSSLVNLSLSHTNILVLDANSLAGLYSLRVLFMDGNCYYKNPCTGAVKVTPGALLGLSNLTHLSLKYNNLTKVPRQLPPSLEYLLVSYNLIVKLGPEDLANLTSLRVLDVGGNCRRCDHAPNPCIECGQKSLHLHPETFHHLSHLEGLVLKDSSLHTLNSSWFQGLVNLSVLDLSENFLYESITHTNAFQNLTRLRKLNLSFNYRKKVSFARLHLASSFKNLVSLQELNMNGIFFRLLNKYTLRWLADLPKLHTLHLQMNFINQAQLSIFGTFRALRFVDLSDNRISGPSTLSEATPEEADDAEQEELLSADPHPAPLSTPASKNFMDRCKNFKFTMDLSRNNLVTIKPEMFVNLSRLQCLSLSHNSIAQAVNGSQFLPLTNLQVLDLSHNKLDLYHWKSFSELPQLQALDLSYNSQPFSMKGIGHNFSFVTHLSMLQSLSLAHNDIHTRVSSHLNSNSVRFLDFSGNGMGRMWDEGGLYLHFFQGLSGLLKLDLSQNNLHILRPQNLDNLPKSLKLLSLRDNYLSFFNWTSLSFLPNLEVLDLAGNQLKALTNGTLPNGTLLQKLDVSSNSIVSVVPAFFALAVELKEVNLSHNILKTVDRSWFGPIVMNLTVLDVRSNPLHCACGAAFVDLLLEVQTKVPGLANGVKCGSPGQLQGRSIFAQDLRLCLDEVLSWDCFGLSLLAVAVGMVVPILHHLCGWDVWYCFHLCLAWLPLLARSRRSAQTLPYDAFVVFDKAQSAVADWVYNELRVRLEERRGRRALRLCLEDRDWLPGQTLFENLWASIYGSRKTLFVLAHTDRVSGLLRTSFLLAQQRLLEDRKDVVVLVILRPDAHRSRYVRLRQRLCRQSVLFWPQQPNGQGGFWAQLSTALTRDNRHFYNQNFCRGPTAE
Kind of test: Inhibition of TLR9 in BALB/c mouse BMDM assessed as downregulation of CpG-stimulated IL-6 level at 5 ug/ml preincubated for 18 hrs followed by CpG challenge measured after 24 hrs by ELISA relative to control. Summed up:
(§1)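 BALB/c male bone marrow macrophages were differentiated 7 days with L929 supernatant (≥99% CD11b+/F4/80+). Cells were plated at 2 × 10^5/well in triplicate, rested overnight, and given compounds at 5 μg/mL for 18 h. They were then stimulated with 100 ng/mL S. minnesota LPS, 10 ng/mL Pam3CSK4 (BLP) or 0.01 μM CpG for 24 h. Supernatant IL-12p40 and IL-6 were measured by ELISA (sensitivity 16 pg/mL).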
Background: In an ELISA, binding on a coated surface is turned into a signal by an enzyme label.

Test [2] concerns the target T1, Toll-like receptor 9 (Mus musculus). Put plainly: Inhibition of TLR9 in BALB/c mouse BMDM assessed as downregulation of CpG-stimulated IL-12p40 level at 5 ug/ml preincubated for 18 hrs followed by CpG challenge measured after 24 hrs by ELISA relative to control. Summed up: as §1
Test [3] addresses T2, TLR2/TLR6 (Mus musculus) (UniProt Q9QUN7+Q9EPW9). Kind of test: Inhibition of TLR2/6 in BALB/c mouse BMDM assessed as downregulation of BLP-stimulated IL-6 level at 5 ug/ml preincubated for 18 hrs followed by BLP challenge measured after 24 hrs by ELISA relative to control. It is filed as protein-complex assay. Summed up:
as §1

For test [4], the target named is T2, TLR2/TLR6 (Mus musculus). Put plainly: Inhibition of TLR2/6 in BALB/c mouse BMDM assessed as downregulation of BLP-stimulated IL-12p40 level at 5 ug/ml preincubated for 18 hrs followed by BLP challenge measured after 24 hrs by ELISA relative to control. In kind it is protein-complex assay. Summed up:
as §1

The target of test [5] is T3, Toll-like receptor 4 (Mus musculus) (UniProt Q9QUK6).
T3 sequence (whole entry): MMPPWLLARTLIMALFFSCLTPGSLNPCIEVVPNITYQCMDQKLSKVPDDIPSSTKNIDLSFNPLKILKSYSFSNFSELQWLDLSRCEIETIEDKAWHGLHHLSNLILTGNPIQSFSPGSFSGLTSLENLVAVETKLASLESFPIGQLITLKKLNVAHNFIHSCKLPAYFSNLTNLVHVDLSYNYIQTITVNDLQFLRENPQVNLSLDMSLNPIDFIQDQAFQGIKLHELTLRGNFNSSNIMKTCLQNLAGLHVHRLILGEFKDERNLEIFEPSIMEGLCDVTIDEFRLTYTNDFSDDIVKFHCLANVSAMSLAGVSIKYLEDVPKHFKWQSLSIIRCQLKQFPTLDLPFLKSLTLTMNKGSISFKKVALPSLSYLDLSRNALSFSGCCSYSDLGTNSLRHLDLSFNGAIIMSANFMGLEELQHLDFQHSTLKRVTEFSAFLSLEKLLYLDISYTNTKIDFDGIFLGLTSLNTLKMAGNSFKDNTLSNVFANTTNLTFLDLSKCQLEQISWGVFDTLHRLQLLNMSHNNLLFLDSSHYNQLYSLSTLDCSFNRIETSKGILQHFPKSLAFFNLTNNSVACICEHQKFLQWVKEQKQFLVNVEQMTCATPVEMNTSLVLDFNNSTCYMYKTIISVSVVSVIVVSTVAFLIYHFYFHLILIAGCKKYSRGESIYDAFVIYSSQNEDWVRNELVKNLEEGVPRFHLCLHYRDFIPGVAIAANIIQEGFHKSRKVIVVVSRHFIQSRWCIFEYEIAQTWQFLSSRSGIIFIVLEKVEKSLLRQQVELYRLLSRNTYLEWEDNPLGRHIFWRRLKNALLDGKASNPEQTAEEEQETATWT
Kind of test: Inhibition of TLR4 in BALB/c mouse BMDM assessed as downregulation of LPS-stimulated IL-6 level at 5 ug/ml preincubated for 18 hrs followed by LPS challenge measured after 24 hrs by ELISA relative to control. Summed up:
as §1

Test [6] addresses T3, Toll-like receptor 4 (Mus musculus). Put plainly: Inhibition of TLR4 in BALB/c mouse BMDM assessed as downregulation of LPS-stimulated IL-12p40 level at 5 ug/ml preincubated for 18 hrs followed by LPS challenge measured after 24 hrs by ELISA relative to control. Summed up:
as §1

Activity calls are given as the source filed them. The rule behind the calls is not given here.

For `O=S(=O)(CCN1CCCC1)NCc1ccc(Br)cc1`, the inhibition result (in test [1]; in test [2]; on TLR2/TLR6 (Mus musculus) [3]; on TLR2/TLR6 (Mus musculus) [4]; in test [5]; in test [6]) was “inactive” in each case.
As for `CN(C)CCS(=O)(=O)NCc1ccc(F)cc1`, the inhibition entry (in test [1]; on TLR2/TLR6 (Mus musculus) [3]; at TLR2/TLR6 (Mus musculus) [4]; in test [5]; in test [6]) was “inactive” each time. For the same molecule, the inhibition entry in test [2] is “Active”.
Take `O=S(=O)(Cc1ccccc1)NCCN1CCCC1`: the inhibition result (in test [1]; in test [2]; at TLR2/TLR6 (Mus musculus) [3]; on TLR2/TLR6 (Mus musculus) [4]; in test [5]; in test [6]) was “inactive” each time.
In the case of `CC(C)NCCS(=O)(=O)c1ccccc1`, the inhibition entry (in test [1]; in test [2]; on TLR2/TLR6 (Mus musculus) [3]; in test [5]; in test [6]) was “inactive” in each case. Further, the inhibition result on TLR2/TLR6 (Mus musculus) [4] was “Active”.
On to `O=C(Cc1ccccc1)NCCN1CCCC1`, for which the inhibition entry (in test [1]; in test [2]; at TLR2/TLR6 (Mus musculus) [3]; in test [5]; in test [6]) was “Active” throughout. Besides, the inhibition result at TLR2/TLR6 (Mus musculus) [4] was “inactive”.
With `CC[C@H](C)NCCS(=O)(=O)Cc1ccc(Br)cc1`, the inhibition result (in test [1]; in test [2]; on TLR2/TLR6 (Mus musculus) [3]; in test [5]; in test [6]) was “inactive” in each case. Also, the inhibition result on TLR2/TLR6 (Mus musculus) [4] is “Active”.
With `CN(C)CCNS(=O)(=O)Cc1ccc(F)cc1`, the inhibition entry (in test [1]; in test [2]; on TLR2/TLR6 (Mus musculus) [3]; on TLR2/TLR6 (Mus musculus) [4]; in test [5]; in test [6]) was “inactive” in each case.
For `CN(C)CCCS(=O)(=O)Cc1ccc(Br)cc1`, the inhibition entry (in test [1]; in test [2]; at TLR2/TLR6 (Mus musculus) [3]; on TLR2/TLR6 (Mus musculus) [4]; in test [6]) was “inactive” each time. In addition, the inhibition entry in test [5] is “Active”.
For `COc1cccc(C(=O)NCCN(C)C)c1`, the inhibition result (in test [1]; on TLR2/TLR6 (Mus musculus) [4]; in test [6]) was “Active” each time. The inhibition result (in test [2]; at TLR2/TLR6 (Mus musculus) [3]; in test [5]) was “inactive” in each case.
For the molecule `CC(C)(C)NCCS(=O)(=O)c1ccccc1`, the inhibition result (in test [1]; in test [2]; on TLR2/TLR6 (Mus musculus) [3]; in test [5]; in test [6]) was “inactive” throughout. The inhibition entry on TLR2/TLR6 (Mus musculus) [4] was “Active”.
As for `Cc1ccc(CP(=O)(O)OCCN(C)C)cc1`, the inhibition result (in test [1]; in test [2]; on TLR2/TLR6 (Mus musculus) [3]; at TLR2/TLR6 (Mus musculus) [4]; in test [5]; in test [6]) was “inactive” each time.
On to `Cc1ccc(CS(=O)(=O)CCCN2CCOCC2)cc1`, for which the inhibition entry (in test [1]; in test [2]; at TLR2/TLR6 (Mus musculus) [3]; on TLR2/TLR6 (Mus musculus) [4]; in test [5]; in test [6]) was “inactive” in each case.
With `O=S(=O)(Cc1ccc2ccccc2c1)NCCN1CCOCC1`, the inhibition entry (in test [1]; in test [2]; at TLR2/TLR6 (Mus musculus) [4]; in test [5]) was “Active” in each case. Further, the inhibition result (at TLR2/TLR6 (Mus musculus) [3]; in test [6]) was “inactive” throughout.
Regarding `C[N+](C)(C)CCCS(=O)(=O)Cc1ccc(Br)cc1`, the inhibition entry (in test [1]; in test [2]; at TLR2/TLR6 (Mus musculus) [4]; in test [6]) was “inactive” throughout. In addition, the inhibition result (on TLR2/TLR6 (Mus musculus) [3]; in test [5]) was “Active” in each case.
As to `C[N+]1(CCCS(=O)(=O)Cc2ccc(Br)cc2)CCOCC1`, the inhibition result (in test [1]; in test [2]; at TLR2/TLR6 (Mus musculus) [3]; on TLR2/TLR6 (Mus musculus) [4]; in test [5]; in test [6]) was “inactive” in each case.
For `O=S(=O)(Cc1ccccc1)NCCN1CCOCC1`, the inhibition entry (in test [1]; in test [2]; on TLR2/TLR6 (Mus musculus) [3]; on TLR2/TLR6 (Mus musculus) [4]; in test [5]; in test [6]) was “inactive” throughout.
Take `O=[N+]([O-])c1ccc(CNS(=O)(=O)CCN2CCOCC2)cc1`: the inhibition entry (in test [1]; in test [2]; on TLR2/TLR6 (Mus musculus) [3]; at TLR2/TLR6 (Mus musculus) [4]; in test [5]; in test [6]) was “inactive” each time.
`O=S(=O)(CCN1CCOCC1)Cc1cccc(F)c1`: the inhibition entry (in test [1]; in test [2]; on TLR2/TLR6 (Mus musculus) [3]; at TLR2/TLR6 (Mus musculus) [4]; in test [5]; in test [6]) was “inactive” throughout.
